Experimental data: ChEMBL document CHEMBL4513216, “Probing the Open Global Health Chemical Diversity Library for Multistage-Active Starting Points for Next-Generation Antimalarials” (ACS Infect Dis, 2020)

Experiment: Toxicity liver stage against HepG2, at 10uM
Format: cell-based
Parameters: test concentration 10 uM, cell line HepG2-A16-CD81EGFP
Settings: human, HepG2-A16-CD81EGFP cells; read-out: INHIBITION
Procedure, shortened: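 Uninfected HepG2-A16-CD81EGFP cells, 3 × 10^3 per well, 1536-well, plated on prespotted compound at 10 μM final, parasite-free screening media added to match infected plates; puromycin 10 μM positive, DMSO 0.5% negative; run in parallel with 48 h PbLuc assay at 37 °C, 5% CO2; viability by CellTiter-Glo luminescence, normalized to controls.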

SMILES	cytotoxicity at 10 µM
Cc1cc2ncn(C(=O)N3CCOCC3)c2cc1C	-1.45%
CC1CCN(c2ncc(C#N)c(N)n2)CC1	15.5%
CCN1CC(COc2ccc(OC)cc2)Oc2ccncc2S1(=O)=O (stereo not given)	-7.6%
O=C1c2cccnc2OC(CN2CCOCC2)CN1C1CCC1 (stereo not given)	-4.18%
Nc1nc2c(c(NC(=O)Nc3ccc(Cl)c(Cl)c3)n1)CCCC2	-6.92%
CCN(c1ccsc1C(=O)N1CCCCC1)S(=O)(=O)c1ccccc1	9.78%
CN(C)S(=O)(=O)N1CC(c2nc(-c3ccsc3)no2)C1	-6.6%
CCC(C)NC(=O)c1nnn(-c2ccc(Br)cc2)n1 (stereo not given)	5.81%
O=C(O)CC(CC(=O)N(Cc1ccsc1)C1CC1)c1cccs1 (stereo not given)	7.8%
O=C(c1ccccn1)N1CCC(Oc2cccnc2)CC1	-3.59%
Cc1nsc(C(=O)NCCc2ccc(F)cc2)n1	-6.92%
Cc1cnc(N2CC(C(=O)N3CCOCC3)C3(CCOCC3)C2)nc1 (stereo not given)	4.47%
CN1CCN([C@@H]2CN(C(=O)c3ccsc3)[C@@H]3CCCO[C@H]23)CC1	6.74%
CN1C(Cn2cccn2)C[C@@H]2CN(Cc3cnn(C)c3)CC[C@@H]21 (stereo not given in full)	3.16%
COCCN1CCn2cc(CNC(=O)C3CCC3)nc2C1	3.68%
COC[C@@]12CCO[C@@H]1CCN(C(=O)Cc1ccccc1C)C2	2.05%
CCS(=O)(=O)N1CC[C@H]2[C@H]1CC(=O)N2Cc1csc(C)n1	-133%
COCC1COCCC12CCN(C(=O)COc1ccccc1)CC2 (stereo not given)	-1.69%
Cc1noc([C@@H]2CC[C@@H]3[C@@H](CCN3S(C)(=O)=O)O2)n1	-2.16%
COc1ncccc1C(=O)N1CC[C@H]2C[C@H](c3noc(C)n3)O[C@@H]2C1	5.31%
O=S(=O)(NCC1CCN(c2cnccn2)CC1)c1c(F)cccc1F	10.4%
COCc1c(C(=O)O)nnn1Cc1cccc(C(F)(F)F)c1	2.17%

SMILES	cytotoxicity at 10 µM
O=C(Nc1cnn(Cc2ccc(F)cc2Cl)c1)C1CC1	-4.83%
Cc1nc2[nH]cnc(Nc3cnn(C)c3)c-2n1	5.59%
CN1CCN(C(=O)CCn2nnc3ccccc32)CC(C(N)=O)C1 (stereo not given)	2.24%
O=C(NCCO)c1sc2ncccc2c1C1CN(C2CCCC2)CCO1 (stereo not given)	10.8%
Cc1cc(C)nc(C2CCN(C3CCOCC3)C2)n1 (stereo not given)	0.469%
Cc1ccccc1OC1CCN(S(=O)(=O)c2c(C)n[nH]c2C)CC1	0.0656%
Cc1nc2c(c(Nc3ccccn3)n1)CN(S(C)(=O)=O)CC2	11.1%
CN1CCOC(c2cncc(CCC(=O)N(C)C)n2)C1 (stereo not given)	0.55%
CC(=O)N1CCCC(Cc2cnc(-c3c(C)nn(C)c3C)cn2)C1 (stereo not given)	-1.37%
Cc1cc(C(=O)NCCc2c(C)nn(C)c2C)nc(N2CCCCC2)n1	-16%
Cc1nc(CCC(N)=O)cc(C2CCNCC2)n1	-15.1%
O=C(N[C@@H]1CN(Cc2cccc3[nH]ccc23)C[C@H]1O)c1cscn1	-2.86%
Brc1csc(-c2noc(C3COCCO3)n2)c1 (stereo not given)	-1.92%
CCC(C)(C)C1CCCN1C(=O)c1coc(S(=O)(=O)NC)c1 (stereo not given)	-13.5%
COC(=O)c1cccc(C(=O)N(C)Cc2cccc(F)c2)c1	5.75%
COCCN(c1cc(C)nc2nc(C(F)(F)F)nn12)C1CCCC1	-0.0692%
CCc1cc(=O)[nH]c(-c2ccc(NC(C)COC)nc2)n1 (stereo not given)	-146%
Cc1cc(C)n(C2CN(Cc3nc4cc(Cl)ccc4n3C)C2)n1	-2.35%
CC(C)CN(C)S(=O)(=O)c1ccc(Cl)cc1C#N	-47.2%
CC(NC(=O)CNc1cc2c(cc1Cl)OCCO2)c1ccco1 (stereo not given)	-1.31%
Cn1c(SCc2noc(C(C)(C)C)n2)nnc1C1CCS(=O)(=O)C1 (stereo not given)	8.32%
COCCCC(=O)Nc1[nH]nc(-c2ccncc2)c1C	-0.158%

SMILES	cytotoxicity at 10 µM
CCOCCN1CCN(CCC(=O)N2CCCCC2)CC1C (stereo not given)	-5.99%
COc1c(CNCc2ccccc2Cn2cccn2)c(C)nn1C	9.79%
CCn1cc(S(=O)(=O)NCC(OC)c2cccc(Cl)c2)cn1 (stereo not given)	10.1%
CC(Nc1cccc2c1OCCO2)C(=O)Nc1ccc(Cl)cc1 (stereo not given)	2.84%
COCc1nc2cc(NCc3ncc[nH]3)ccc2o1	-4.52%
Cc1cccc(NC(=O)[C@@H]2CCCN2Cc2nc(C)c(C)o2)n1	-4.34%
O=C(NCc1ccccc1CN1CCCC1)Nc1cccnc1	6.75%
CC(C)(C)C(=O)NCCC(=O)NC(C)(C)c1ccc2c(c1)OCO2	-1.26%
O=C(NCC1(CO)CC1)NC(c1nccs1)C1CC1 (stereo not given)	1.23%
c1ccc(-c2nnc(CNCC3CCCN3c3cccnn3)o2)cc1 (stereo not given)	-10.5%
CNC(=O)CCNC(=O)c1ccccc1N1CCOCC1	2.29%
COc1ccc(F)cc1C[S+]([O-])CC(=O)NCC(C)C (stereo not given)	-5.95%
Cc1nc(C)n(C2CCCN(C(=O)CCn3ccnn3)C2)n1 (stereo not given)	-0.649%
O=C(Nc1ccccc1-c1cccs1)N1CCN(CC(F)F)CC1	-2.11%
CCn1c(C)cc(C(=O)NCc2cccc(S(=O)(=O)NC)c2)c1C	-6.43%
COc1c(Br)cccc1CCNC(=O)c1csnn1	-2.5%
CNC(=O)CN(C(=O)c1cc(C(C)C)no1)c1cccc(F)c1	9.77%
COc1c(C)cnc(CN(C)C(=O)Nc2ccc3c(c2)CCO3)c1C	-0.921%
Cc1ccc(NC(=O)c2ncc(C(N)=O)cc2Cl)cc1F	-3.53%
Cn1c(SCC(=O)NC(C)(C#N)C2CC2)nc2ccccc21 (stereo not given)	-2.15%
CCc1noc(CN(C)C(=O)COc2cc(Cl)cc(Cl)c2)n1	-0.966%
O=C(CCn1c(=O)oc2ccccc21)NCC(O)c1ccccc1 (stereo not given)	-15.6%

SMILES	cytotoxicity at 10 µM
Cc1cc(C)cc(CN2CCN(C(=O)COCC3CCCO3)CC2=O)c1 (stereo not given)	4.07%
CN(Cc1cccnc1)c1nc(-c2ccccn2)nc2c1CCNCC2	3.64%
CCCOCC(=O)N1CCC2(CC1)c1nc[nH]c1CCN2S(C)(=O)=O	3.22%
Cn1ccnc1CN1CCC(c2ccnc(-c3cccc(O)c3)c2)C1 (stereo not given)	6.52%
CCN(CC)C(=O)[C@@H]1C[C@@H](N)CN1C(=O)c1cc2c([nH]c1=O)CCC2	-2.79%
Cc1cc(CNCC2(O)CCCN(CCCc3ccccc3)C2=O)n[nH]1 (stereo not given)	-2.4%
Cc1nc(N2CCN(C)CC2)ncc1C(=O)N1CC[C@](C)(O)[C@H](C)C1	1.88%
CC(C)NS(=O)(=O)c1cc(C(=O)O)cc(-c2ccc3c(c2)OCO3)c1	0.873%
COc1cccc(-c2noc(-c3ccc(N4CC(N)C4)nc3)n2)c1OC	-4.8%
Nc1nnc(CCNc2ncnc3c2CCN(C(=O)C2CC2)C3)s1	-7%
CCc1nnc(N2CCN(c3ccccc3)C(=O)C2)o1	-8.74%
COc1cc(C2CC(=O)Nc3c2nc2n3CCCC2)cc(OC)c1O (stereo not given)	-9.59%
Cc1cc(C)cc(CCC(=O)N(C)CCc2cn[nH]c2)c1	3.04%
O=C(N[C@H]1CN(c2ccncc2)C[C@@H]1C1CC1)C1CCOCC1	-11.8%
O=C1OCCN1Cc1cc(C(F)(F)F)ccc1F	-5.52%
Cc1cc(N2CCCN(C(C(=O)O)c3cccc(C)c3F)CC2)ccn1 (stereo not given)	-2.11%
CCOC(=O)N1CCCn2nc(C(=O)NCCN(C)C)cc2C1	3.13%
CCn1cnnc1C1CCN(C(=O)c2cc(C)n(CC)c2C)CC1	-6.08%
CC(C)N(C)S(=O)(=O)N(C)Cc1ccc2c(c1)OCCO2	-2.84%
CN1CCOC(CNCc2ccccc2OCc2ccccn2)C1 (stereo not given)	-9.39%
O=C(N1CCCC(n2cncn2)C1)C1(c2cccc(F)c2)CCC1 (stereo not given)	0.322%
CCc1nnsc1C(=O)N1CCCC(n2nc(C)nc2C)C1 (stereo not given)	4.63%

SMILES	cytotoxicity at 10 µM
COc1cc(CNCc2ccc(-n3nc(C)cc3C)nc2)cc(OC)c1	-8.57%
CCOc1ccccc1C(CC(=O)Nc1ccccn1)NC(C)=O (stereo not given)	-3.95%
O=C(c1cncc2ccccc12)N1CCC[C@@H]1CO	2.37%
c1ccc(-n2ccc(CN3CCCCC3Cn3cncn3)n2)cc1 (stereo not given)	-7.85%
CSc1ccc(C)c(C(=O)N2CCCC(n3cncn3)C2)c1 (stereo not given)	-13.1%
Cc1cnn(CC2CCCN2Cc2nccn2CC(F)(F)F)c1 (stereo not given)	-8.5%
CCN1CCN(C2CCN(Cc3nnc(C(C)C)o3)CC2)C1=O	-0.677%
CC(C)COC(C)C(=O)NCc1ccccc1 (stereo not given)	4.79%
Fc1ccc(-c2nnc(CN3CCOC(Cn4cncn4)C3)o2)cc1 (stereo not given)	-5.97%
CCOc1c(Cl)cccc1NCc1cc(C)on1	1.04%
Cc1cnn(C2CCCN(C(=O)c3sccc3-n3cnnn3)C2)c1 (stereo not given)	-8.72%
O=C(CCc1cccnc1)N1CCCC(n2cncn2)C1 (stereo not given)	-10.9%
CN1CCC(c2n[nH]c3ncccc23)C1 (stereo not given)	-20.1%
CN(C)C(=O)CN1CCC2(CCCN(Cc3cccn3C)C2)C1=O (stereo not given)	11.3%
Cn1cc(N2C(=O)CC[C@@H]3[C@H]2CCN3Cc2ccncc2)cn1	-8.85%
CN1CCN([C@@H]2CCN(CC3CCOC3)[C@H]2Cc2cnn(C)c2)CC1 (stereo not given in full)	5.25%
O=C(Cc1ccccn1)N1CCc2ncnc(N3CCCC3)c2CC1	-2.13%
Cc1nnc(N2C[C@H](Oc3ccccn3)[C@H]3OCCC[C@H]32)s1	10.7%
Cc1cccc(CN2Cc3ncn(C)c3C(COCC(=O)N(C)C)C2)n1 (stereo not given)	4.56%
O=C(NCC1CC1)[C@@H]1CCO[C@@H]2CCN(Cc3ccc(F)cc3)C[C@H]21	1.42%
CC(C)n1c(=O)[nH]c2cn(-c3ccc(Cl)cc3)c(=O)n21	-0.769%
CC(C)CC(=O)NCC1CCC(C(c2ccccn2)N(C)C)CC1 (stereo not given)	12.2%
